Laboratory results published in ChEMBL document CHEMBL1140232, “Surprising alteration of antibacterial activity of 5"-modified neomycin against resistant bacteria” (2008).
Converted amounts (≈) assume the structure as drawn.

Experiments:
Escherichia coli [1] = experiment: Antibacterial activity against Escherichia coli TG1 pTZ19U-3 plasmid encoded for APH(3')-1 after 12 to 18 hrs; type: functional
Procedure, shortened: (§1)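 Broth microdilution. Bacterial suspension adjusted with broth to absorbance 0.08–0.1 at 625 nm, diluted further in broth, and mixed in wells with 2-fold serial dilutions of compound. Plates incubated at 35°C for 12–18 h. MIC is the lowest concentration inhibiting growth; each determination repeated at least three times.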

Escherichia coli [2] = experiment: Antibacterial activity against Escherichia coli TG1 pSF815 plasmid encoded for AAC(6')/APH(2') after 12 to 18 hrs; type: functional; procedure, shortened: as §1
Escherichia coli [3] = experiment: Antibacterial activity against aminoglycoside-susceptible Escherichia coli TG1 after 12 to 18 hrs; type: functional; procedure, shortened: as §1
Escherichia coli [4] = experiment: Antibacterial activity against aminoglycoside-susceptible Escherichia coli ATCC 25922 after 12 to 18 hrs; type: functional; procedure, shortened: as §1
Escherichia coli [5] = experiment: Antibacterial activity against Escherichia coli TG1 pET28a plasmid encoded for APH(3')-3a after 12 to 18 hrs; type: functional; procedure, shortened: as §1
Enterococcus [6] = experiment: Activity of Enterococcus APH(3')-3a
Enterococcus [7] = experiment: Ratio of kcat to Km of Enterococcus APH(3')-3a
Staphylococcus aureus = experiment: Antibacterial activity against aminoglycoside-susceptible Staphylococcus aureus ATCC 25923 after 12 to 18 hrs; type: functional; procedure, shortened: as §1
Enterococcus faecalis = experiment: Antibacterial activity against vancomycin-resistant Enterococcus faecalis ATCC 51299 expressing vanB, ant(6)-1, aac(6')-aph(2') resistant gene after 12 to 18 hrs; type: functional
Procedure, shortened: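 Broth microdilution MIC. Culture diluted with broth to an absorbance of 0.08–0.1 at 625 nm. 100 μL of this was diluted into 10 mL broth and dispensed into 96-well plates. Each well received 50 μL inoculum plus 50 μL of a 2-fold compound dilution series. Plates were incubated at 35°C for 12–18 h. MIC is the lowest concentration that inhibits growth, from at least three repeats.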

SMILES | MIC (Escherichia coli [1]) | MIC (Escherichia coli [2]) | MIC (Escherichia coli [3]) | MIC (Escherichia coli [4]) | MIC (Escherichia coli [5]) | Km (Enterococcus [6]) | Vmax (Enterococcus [6]) | kcat (Enterococcus [6]) | kcat/Km (Enterococcus [7]) | MIC (Staphylococcus aureus) | MIC (Enterococcus faecalis)
NC[C@@H]1O[C@H](O[C@H]2[C@@H](O)[C@H](O[C@@H]3[C@@H](O)[C@H](N)C[C@H](N)[C@H]3O[C@H]3O[C@H](CN)[C@@H](O)[C@H](O)[C@H]3N)O[C@@H]2CNC(=O)[C@@H](N)CO)[C@H](N)[C@@H](O)[C@@H]1O | ≥ 2000 µg/mL | 16 µg/mL (≈ 22.8 µM) | 8 µg/mL (≈ 11.4 µM) | 8 µg/mL (≈ 11.4 µM) | 32 µg/mL (≈ 45.7 µM) | 42 µM | 1.01 µmol/min/mg | 0.51 s⁻¹ | 1.2 ×10⁴ /M/s | 1 µg/mL (≈ 1.43 µM) | 
CN(C)Cc1cn(C[C@H]2O[C@@H](O[C@@H]3[C@@H](O)[C@H](N)C[C@H](N)[C@H]3O[C@H]3O[C@H](CN)[C@@H](O)[C@H](O)[C@H]3N)[C@H](O)[C@@H]2O[C@H]2O[C@@H](CN)[C@@H](O)[C@H](O)[C@H]2N)nn1 | ≥ 2000 µg/mL | 16 µg/mL (≈ 22.1 µM) | 8 µg/mL (≈ 11.1 µM) | 8 µg/mL (≈ 11.1 µM) | 64 µg/mL (≈ 88.5 µM) | 120 µM | 0.65 µmol/min/mg | 0.33 s⁻¹ | 0.28 ×10⁴ /M/s | 2 µg/mL (≈ 2.77 µM) | 
NC[C@@H]1O[C@H](O[C@H]2[C@@H](O)[C@H](O[C@@H]3[C@@H](O)[C@H](N)C[C@H](N)[C@H]3O[C@H]3O[C@H](CN)[C@@H](O)[C@H](O)[C@H]3N)O[C@@H]2CNC(=O)[C@H](N)CO)[C@H](N)[C@@H](O)[C@@H]1O | ≥ 2000 µg/mL | 16 µg/mL (≈ 22.8 µM) | 8 µg/mL (≈ 11.4 µM) | 8 µg/mL (≈ 11.4 µM) | 64 µg/mL (≈ 91.3 µM) | 57 µM | 0.93 µmol/min/mg | 0.47 s⁻¹ | 0.82 ×10⁴ /M/s | 1 µg/mL (≈ 1.43 µM) | 
NCCCC[C@@H](N)C(=O)NC[C@H]1O[C@@H](O[C@@H]2[C@@H](O)[C@H](N)C[C@H](N)[C@H]2O[C@H]2O[C@H](CN)[C@@H](O)[C@H](O)[C@H]2N)[C@H](O)[C@@H]1O[C@H]1O[C@@H](CN)[C@@H](O)[C@H](O)[C@H]1N | ≥ 2000 µg/mL | 64 µg/mL (≈ 86.3 µM) | 16 µg/mL (≈ 21.6 µM) | 32 µg/mL (≈ 43.1 µM) | 64 µg/mL (≈ 86.3 µM) | 75 µM | 0.7 µmol/min/mg | 0.35 s⁻¹ | 0.47 ×10⁴ /M/s | 1 µg/mL (≈ 1.35 µM) | 
C[C@H](N)C(=O)NC[C@H]1O[C@@H](O[C@@H]2[C@@H](O)[C@H](N)C[C@H](N)[C@H]2O[C@H]2O[C@H](CN)[C@@H](O)[C@H](O)[C@H]2N)[C@H](O)[C@@H]1O[C@H]1O[C@@H](CN)[C@@H](O)[C@H](O)[C@H]1N | ≥ 2000 µg/mL | 16 µg/mL (≈ 23.4 µM) | 8 µg/mL (≈ 11.7 µM) | 8 µg/mL (≈ 11.7 µM) | 64 µg/mL (≈ 93.5 µM) | 60 µM | 0.9 µmol/min/mg | 0.45 s⁻¹ | 0.75 ×10⁴ /M/s | 0.5 µg/mL (≈ 0.73 µM) | 
CC(=O)NCC1CN(Cc2cn(C[C@H]3O[C@@H](O[C@@H]4[C@@H](O)[C@H](N)C[C@H](N)[C@H]4O[C@H]4O[C@H](CN)[C@@H](O)[C@H](O)[C@H]4N)[C@H](O)[C@@H]3O[C@H]3O[C@@H](CN)[C@@H](O)[C@H](O)[C@H]3N)nn2)C(=O)O1 (stereo partly specified) | ≥ 2000 µg/mL | 32 µg/mL (≈ 38.3 µM) | 16 µg/mL (≈ 19.1 µM) | 32 µg/mL (≈ 38.3 µM) | 125 µg/mL (≈ 150 µM) | 160 µM | 0.41 µmol/min/mg | 0.21 s⁻¹ | 0.13 ×10⁴ /M/s | 4 µg/mL (≈ 4.79 µM) | 
NC[C@@H]1O[C@H](O[C@H]2[C@@H](O)[C@H](O[C@@H]3[C@@H](O)[C@H](N)C[C@H](N)[C@H]3O[C@H]3O[C@H](CN)[C@@H](O)[C@H](O)[C@H]3N)O[C@@H]2CNC(=O)CCC(=O)NC[C@H]2O[C@@H](O[C@@H]3[C@@H](O)[C@H](N)C[C@H](N)[C@H]3O[C@H]3O[C@H](CN)[C@@H](O)[C@H](O)[C@H]3N)[C@H](O)[C@@H]2O[C@H]2O[C@@H](CN)[C@@H](O)[C@H](O)[C@H]2N)[C@H](N)[C@@H](O)[C@@H]1O | 500 µg/mL (≈ 382 µM) | 16 µg/mL (≈ 12.2 µM) | 8 µg/mL (≈ 6.11 µM) | 32 µg/mL (≈ 24.4 µM) | 64 µg/mL (≈ 48.9 µM) | > 500 µM | < 0.1 µmol/min/mg | < 0.05 s⁻¹ | < 0.01 ×10⁴ /M/s | 2 µg/mL (≈ 1.53 µM) | 
C[C@@H](N)C(=O)NC[C@H]1O[C@@H](O[C@@H]2[C@@H](O)[C@H](N)C[C@H](N)[C@H]2O[C@H]2O[C@H](CN)[C@@H](O)[C@H](O)[C@H]2N)[C@H](O)[C@@H]1O[C@H]1O[C@@H](CN)[C@@H](O)[C@H](O)[C@H]1N | ≥ 2000 µg/mL | 16 µg/mL (≈ 23.4 µM) | 16 µg/mL (≈ 23.4 µM) | 16 µg/mL (≈ 23.4 µM) | 64 µg/mL (≈ 93.5 µM) | 63 µM | 0.82 µmol/min/mg | 0.41 s⁻¹ | 0.65 ×10⁴ /M/s | 1 µg/mL (≈ 1.46 µM) | 
NC[C@@H]1O[C@H](O[C@H]2[C@@H](O)[C@H](O[C@@H]3[C@@H](O)[C@H](N)C[C@H](N)[C@H]3O[C@H]3O[C@H](CN)[C@@H](O)[C@H](O)[C@H]3N)O[C@@H]2CNC(=O)CCC(=O)O)[C@H](N)[C@@H](O)[C@@H]1O | ≥ 2000 µg/mL | 64 µg/mL (≈ 89.7 µM) | 32 µg/mL (≈ 44.8 µM) | 64 µg/mL (≈ 89.7 µM) | 250 µg/mL (≈ 350 µM) | 53 µM | 0.86 µmol/min/mg | 0.43 s⁻¹ | 0.81 ×10⁴ /M/s | 8 µg/mL (≈ 11.2 µM) | 
CCCCCCC(=O)NC[C@H]1O[C@@H](O[C@@H]2[C@@H](O)[C@H](N)C[C@H](N)[C@H]2O[C@H]2O[C@H](CN)[C@@H](O)[C@H](O)[C@H]2N)[C@H](O)[C@@H]1O[C@H]1O[C@@H](CN)[C@@H](O)[C@H](O)[C@H]1N | ≥ 2000 µg/mL | 16 µg/mL (≈ 22 µM) | 8 µg/mL (≈ 11 µM) | 16 µg/mL (≈ 22 µM) | 64 µg/mL (≈ 88.2 µM) | 48 µM | 0.95 µmol/min/mg | 0.48 s⁻¹ | 1 ×10⁴ /M/s | 4 µg/mL (≈ 5.51 µM) | 
NCC[C@H](O)C(=O)NC[C@H]1O[C@@H](O[C@@H]2[C@@H](O)[C@H](N)C[C@H](N)[C@H]2O[C@H]2O[C@H](CN)[C@@H](O)[C@H](O)[C@H]2N)[C@H](O)[C@@H]1O[C@H]1O[C@@H](CN)[C@@H](O)[C@H](O)[C@H]1N | ≥ 2000 µg/mL | 16 µg/mL (≈ 22.4 µM) | 16 µg/mL (≈ 22.4 µM) | 8 µg/mL (≈ 11.2 µM) | 125 µg/mL (≈ 175 µM) | 50 µM | 0.93 µmol/min/mg | 0.47 s⁻¹ | 0.94 ×10⁴ /M/s | 1 µg/mL (≈ 1.4 µM) | 
NC[C@@H]1O[C@H](O[C@H]2[C@@H](O)[C@H](O[C@@H]3[C@@H](O)[C@H](N)C[C@H](N)[C@H]3O[C@H]3O[C@H](CN)[C@@H](O)[C@H](O)[C@H]3N)O[C@@H]2Cn2cc(CNC(=O)[C@@H]3CCCN3)nn2)[C@H](N)[C@@H](O)[C@@H]1O | ≥ 2000 µg/mL | 16 µg/mL (≈ 20.2 µM) | 16 µg/mL (≈ 20.2 µM) | 16 µg/mL (≈ 20.2 µM) | 64 µg/mL (≈ 80.8 µM) | 175 µM | 0.4 µmol/min/mg | 0.2 s⁻¹ | 0.14 ×10⁴ /M/s | 2 µg/mL (≈ 2.53 µM) | 
CN[C@H](CC(C)C)C(=O)N[C@H]1C(=O)N[C@@H](CC(N)=O)C(=O)N[C@H]2C(=O)N[C@H]3C(=O)N[C@H](C(=O)N[C@H](C(=O)O)c4cc(O)cc(O)c4-c4cc3ccc4O)[C@H](O)c3ccc(c(Cl)c3)Oc3cc2cc(c3O[C@@H]2O[C@H](CO)[C@@H](O)[C@H](O)[C@H]2O[C@H]2C[C@](C)(N)[C@H](O)[C@H](C)O2)Oc2ccc(cc2Cl)[C@H]1O [VANCOMYCIN] |  |  |  |  |  |  |  |  |  |  | 125 µg/mL (≈ 86.3 µM)
NC[C@@H]1O[C@H](O[C@H]2[C@@H](O)[C@H](O[C@@H]3[C@@H](O)[C@H](N)C[C@H](N)[C@H]3O[C@H]3O[C@H](CN)[C@@H](O)[C@H](O)[C@H]3N)O[C@@H]2Cn2cc(CNC(=O)C3CCNCC3)nn2)[C@H](N)[C@@H](O)[C@@H]1O | ≥ 2000 µg/mL | 32 µg/mL (≈ 39.7 µM) | 16 µg/mL (≈ 19.9 µM) | 16 µg/mL (≈ 19.9 µM) | 64 µg/mL (≈ 79.4 µM) | 171 µM | 0.41 µmol/min/mg | 0.21 s⁻¹ | 0.12 ×10⁴ /M/s | 4 µg/mL (≈ 4.96 µM) | 
